# Most compounds without a hit are left out; they make up all but 4% or so of the library.
# S1P3 antagonist – S1P3 (human) receptor antagonism. Q99500. CHO S1P3 NFAT-BLA reporter, FRET fluorescence, antagonist mode. inhibition, % at 4.98 µM. 170,000 tested, 0.27% active. AID 485;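 active = inhibition above the plate cutoff, the mean inhibition of test wells on that plate plus 3 SD, cut at about 28% in these data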;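 also: cells challenged with S1P at its EC80 of 0.8 µM; blue over green emission ratio from cleaved BLA substrate after 4 h stimulation; 0% = S1P-stimulated wells and 100% = unstimulated DMSO-only wells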
# Target sequence (Q99500 whole entry, looked up): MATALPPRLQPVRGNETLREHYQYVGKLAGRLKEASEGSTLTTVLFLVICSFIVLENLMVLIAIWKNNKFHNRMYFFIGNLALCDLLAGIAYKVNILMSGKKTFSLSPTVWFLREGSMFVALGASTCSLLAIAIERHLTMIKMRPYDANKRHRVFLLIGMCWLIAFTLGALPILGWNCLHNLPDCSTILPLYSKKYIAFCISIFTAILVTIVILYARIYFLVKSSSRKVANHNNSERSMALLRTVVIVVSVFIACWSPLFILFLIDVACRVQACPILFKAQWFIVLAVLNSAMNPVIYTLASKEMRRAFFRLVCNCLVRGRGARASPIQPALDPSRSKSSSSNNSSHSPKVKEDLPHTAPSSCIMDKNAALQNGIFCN
# CHOP inh – inhibitors of CHOP induction in ER stress response. 220,000 tested, 3.8% active. CHO-K1 CHOP-promoter luciferase, tunicamycin-induced, 15-18 h. AID 2732. inhibition, % at 10 µM;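 active = compounds that reduced the stress-induced luciferase reporter signal by more than about 70% of percent inhibition, limit read from the data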;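 also: 0% = tunicamycin plus vehicle and 100% = wells without tunicamycin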
# MDM2 E3 inh – Mdm2 E3 ligase (human) inhibition; cell-based MDM2 ubiquitination luciferase reporter, 2 h; 0 = plate control, 100 = twice control, blank-subtracted; signal enhancement, % at 5 µM; 210,000 tested, 0.11% active; AID 1230;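 active = signal enhancement of 30% or more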;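 also: luminescence tracks abundance of the self-degrading MDM2-luciferase fusion protein; higher signal means inhibition of MDM2 E3 ligase activity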
#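 Test system: mammalian cells stably expressing self-ubiquitinating, self-degrading MDM2 E3–luciferase fusion; Amount: 2000 cells in each well; Medium: DMEM; Schedule: 4 h settle plus 2 h compound, 37 °C; Technique: SteadyLite luciferase luminescence after 15 min room-temperature reagent incubation; Benchmarks: plate control and blank wells.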
# Hsp70 activator – Hsp70 transcriptional activation, primary screen. activation, % at 10 µM. HeLa Hsp70 promoter luciferase reporter, luminescence; scaled: vehicle 0, proteasome-inhibitor control 100%. 200,000 tested, 0.04% active;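 active = activation above the mean across all tested compounds plus 3 SD, cutoff set per campaign, cut at about 5.5% in these data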;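 also: 100% = MG132 at 30 µM as the positive control and 0% = DMSO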
# CHOP confirm – confirmation of CHOP induction inhibitors. shares compounds with CHOP inh. CHO-CHOP promoter luciferase reporter, tunicamycin-induced, luminescence. inhibition, % at 10 µM. 2,100 tested, 45% active. AID 504437;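 active = mean of three repeat readings of reporter signal inhibition above a set limit, cut at about 70% in these data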;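 also: 0% = tunicamycin plus vehicle and 100% = wells lacking tunicamycin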
# * hit, by the source's call; . = no result given.
SMILES,S1P3 antagonist,CHOP inh,MDM2 E3 inh,Hsp70 activator,CHOP confirm
CCC(=O)Nc1ccccc1C(=O)C(=O)Nc1ccccc1,-8,21,-9,0,.
Cn1c(=O)n(C)c2cc(NC(=O)c3ccccc3[N+](=O)[O-])c(Br)cc21,3,3,-9,0,.
CCc1ccc(OCc2n[nH]c(=S)n2C(C)CCCC(C)C)cc1 (configuration not stated),-9,105*,2,0,113*
O=C1c2cccc3c([N+](=O)[O-])ccc(c23)C(=O)N1c1ccccn1,.,101*,-1,0,84*
CCOc1cccc2cc(-c3nnc(NCc4ccco4)s3)c(=O)oc12,17,97*,-19,0,20
CS/C(=N/S(=O)(=O)c1ccc(C)cc1)c1ccccc1,10,37,-9,0,.
CCNC(=O)OCc1cn(-c2ccc(Cl)cc2)nn1,0,-9,-24,0,.
C=CCCCCCCCCC(=O)NNC1CC(=O)N(c2ccccc2)C1=O (configuration not stated),-6,-5,-8,.,.
NC(N)=N/N=C/c1ccc(OCc2ccccc2Cl)cc1,.,97*,-20,0,-14
COc1cc(C2CC(=O)N(c3ccc(C)cc3)C(=O)C2)cc(OC)c1OC,-3,-17,-7,.,.
CCCCCCSc1nsc(NC(=O)CCC)n1,-14,106*,4,0,103*
CCN1CCN(C(=O)NCc2ccccc2)CC1,-19,-17,-4,.,.
COc1ccc(C2=CC(=O)C=CC2=O)cc1,12,103*,.,.,-79
Cc1ccnc(N2C3CCC2CC(O)(c2ccccc2)C3)n1 (configuration not stated),-28,-5,14,2,.
COc1ccc(NC(=O)c2cc3cccc(OC)c3oc2=Nc2ccc(C(=O)O)cc2)cc1OC,-7,103*,-8,0,110*
Cc1sc(NC(=O)Cn2c(=O)oc3ccccc32)nc1-c1ccc(Cl)cc1,-8,98*,-9,0,34
c1ccc2nc(-c3nccs3)ccc2c1,-9,-5,0,0,.
CC(C(=O)Nc1ccc2c(c1)OCO2)N(c1ccc(Cl)cc1)S(C)(=O)=O (configuration not stated),-2,10,-27,0,.
Cc1cccc(NC(=O)C2(C)CC3c4ccccc4C2c2ccccc23)c1 (configuration not stated),.,103*,-20,0,-9
CCOC(=O)c1[nH]cnc1C(=O)Nc1cccc(Cl)c1,-11,2,-8,0,.
OC(CNCCc1ccc(C(F)(F)F)cc1)COc1ccc2ccccc2c1 (configuration not stated),2,108*,-1,0,123*
Cn1c(C(=O)c2ccccc2[N+](=O)[O-])nc2ccccc21,-7,5,-9,0,.
CCn1cc(C(=O)O)c(=O)c2ccc(Cc3ccccc3)nc21,.,9,.,.,.
COc1ccccc1CN=Cc1[nH]c2ccc(Br)c(Cl)c2c1O,.,60,-16,0,.
CCOC(=O)C1=C(Cc2ccc(Cl)cc2)C(=O)c2ccccc2C1=O,.,107*,-2,0,45
SMILES,S1P3 antagonist,CHOP inh,MDM2 E3 inh,Hsp70 activator,CHOP confirm
COC(=O)NC1(C(F)(F)F)C(=O)Nc2c1c(=O)n(C)c(=O)n2C (configuration not stated),-9,8,-33,-1,.
Nn1c(COc2ccc(Cl)cc2)nc2ccccc2c1=O,-10,-22,-4,0,.
C#CC(=O)N(c1ccc(OC)c(OC)c1)C(C(=O)NC1CCCC1)c1cccs1 (configuration not stated),.,109*,-1,0,122*
Cc1nn(-c2ccccc2)c(/N=C/c2ccc(O)cc2)c1-c1ccccc1,-5,104*,-3,0,28
CCCCCC(=O)C(=O)c1ccc(O)cc1O,-2,4,.,.,.
CC(C)C[C@H](NC(=O)c1[nH]cnc1C(=O)N[C@@H](C)C(=O)OC(C)(C)C)C(=O)OC(C)(C)C,.,104*,14,.,134*
CCCn1nnc(NC(=O)/C=C/c2ccccc2)n1,-10,4,-1,0,.
CCCC(C)C(=O)Nc1nc(C)c(-c2csc(Nc3ccccc3OC)n2)s1 (configuration not stated),.,35,-4,0,.
Cc1ccc(N2C(=O)c3cccc4c(Oc5ccccc5[N+](=O)[O-])ccc(c34)C2=O)c(C)c1,2,42,-7,1,.
Cc1cccc(CNc2ccc(C(CC(N)=O)NC(=O)Cc3cccc4ccccc34)cc2[N+](=O)[O-])c1 (configuration not stated),.,105*,-3,.,17
CCOC(=O)c1c(C)[nH]c(C(=O)COC(=O)C2CC(=O)N(Cc3ccccc3)C2)c1C (configuration not stated),6,101*,-8,0,6

# From PubChem
